Measured values from different studies.
Protocols differ between the studies behind these lines.
Target: Myotonin-protein kinase (DMPK, Homo sapiens, UniProt Q09013)
Residues used in one study (Q09013 1-629): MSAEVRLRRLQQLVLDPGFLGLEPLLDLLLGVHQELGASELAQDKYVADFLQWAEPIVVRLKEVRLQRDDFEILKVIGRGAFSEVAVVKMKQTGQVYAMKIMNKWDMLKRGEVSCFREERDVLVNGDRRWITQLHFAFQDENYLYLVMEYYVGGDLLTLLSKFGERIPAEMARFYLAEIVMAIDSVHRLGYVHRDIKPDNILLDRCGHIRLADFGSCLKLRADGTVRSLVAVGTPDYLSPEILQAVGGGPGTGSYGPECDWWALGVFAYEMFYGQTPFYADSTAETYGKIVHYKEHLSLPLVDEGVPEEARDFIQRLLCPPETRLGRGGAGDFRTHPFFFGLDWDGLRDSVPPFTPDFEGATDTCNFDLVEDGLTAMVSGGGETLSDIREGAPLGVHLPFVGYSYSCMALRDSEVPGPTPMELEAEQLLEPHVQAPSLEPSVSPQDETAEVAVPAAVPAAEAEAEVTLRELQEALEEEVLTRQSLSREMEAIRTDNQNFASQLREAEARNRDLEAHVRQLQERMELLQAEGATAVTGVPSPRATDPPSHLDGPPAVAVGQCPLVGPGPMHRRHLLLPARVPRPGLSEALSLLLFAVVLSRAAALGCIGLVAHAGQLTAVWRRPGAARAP

Nc1cnc(N2CCc3cc(S(=O)(=O)Nc4c(F)cc(Cl)cc4F)cc(N4CCCC4=O)c32)nc1 — remaining binding (cell-free assay, competition with immobilised ligand; 1 µM): 100%
c1cncc(-c2cccc(Nc3nccc(NC4CCCCC4)n3)c2)c1 — remaining binding (binding, competition with immobilised ligand; 10 µM): 100%
O=C(c1ccc(Nc2nccc(-c3cc4ccccc4s3)n2)cc1)N1CCC(N2CCCC2)CC1 — remaining binding (binding, competition with immobilised ligand; 1 µM): 100%
O=C1CCc2cc(Nc3cc(OC4CCOCC4)c([N+](=O)[O-])cc3Cl)ccc2N1 — remaining binding (cell-free assay, competition with immobilised ligand; 1 µM): 96%
N[C@H]1CCN(c2nccc(-c3cnn4ncccc34)n2)C1 — remaining binding (binding; 1 µM): 57%
COc1cccc(CNC(=O)c2nc3scc(COCc4ccc(C(=O)O)cc4)c3c(=O)[nH]2)c1 — remaining binding (cell-free assay, competition with immobilised ligand; 1 µM): 85.4%
COc1ncc2cc3ccccc3nc2c1C#N — remaining binding (cell-free assay, competition with immobilised ligand; 5 µM): 100%
COc1cnc(Nc2cccc(S(N)(=O)=O)c2)nc1N1CCN(c2ccccc2)CC1 — remaining binding (binding, competition with immobilised ligand; 1 µM): 100%
C[C@@H]1CCN(c2nccc(-c3cnn4ncccc34)n2)C1 — remaining binding (binding; 1 µM): 90%
C[C@@H](c1ccc(-n2cnc3c(N)ncnc32)cc1)N1CCc2nn(C)c(Cc3ccccc3)c2C1=O — remaining binding (binding, competition with immobilised ligand; 0.1 µM): 86%
CN(C)c1nccc(-c2cnn3ncccc23)n1 — remaining binding (binding; 1 µM): 100%
O=C(c1ccc(Nc2ncc(Cl)c(-c3ccc(Cl)s3)n2)cc1)N1CCC(N2CCCC2)CC1 — remaining binding (binding, competition with immobilised ligand; 1 µM): 100%
O=c1nc(-c2ccccn2)sc2ccccc12 — remaining binding (binding, competition with immobilised ligand; 1 µM): 100%
C=CC(=O)N1CCC(C(=O)NCC(=O)N2CCN(c3nc(-c4cnc(N)nc4C(F)F)nc(N4CCOCC4)n3)CC2)CC1 — remaining binding (binding, competition with immobilised ligand; 1 µM): 87%
CN(C)c1nccc(-c2cnc3ncccn23)n1 — remaining binding (binding; 1 µM): 82%
O=C(NCC1CCOCC1)c1n[nH]cc1NC(=O)c1c(F)cccc1F — remaining binding (binding, competition with immobilised ligand; 1 µM): 38%
c1cnn2ncc(-c3ccnc(N4CCC45COC5)n3)c2c1 — remaining binding (binding; 1 µM): 98%
CO[C@@H](C)c1c(Nc2ccc([C@@H](N(C)C(=O)C3CCS(=O)(=O)CC3)C(F)(F)F)cc2)cnc2cc(Cl)nn12 — remaining binding (cell-free assay, competition with immobilised ligand; 1 µM): 91%
COc1ccnn2ncc(-c3ccnc(N(C)C)n3)c12 — remaining binding (binding; 1 µM): 100%
O=C(NCCCN1CCOCC1)c1ccc(Nc2nccc(-c3cc4ccccc4s3)n2)cc1 — remaining binding (binding, competition with immobilised ligand; 1 µM): 100%
Cn1nc(C(=O)NCc2ccc(C(=O)O)cc2)cc1-c1ccc2[nH]ccc2c1 — remaining binding (cell-free assay, competition with immobilised ligand; 0.1 µM): 76%
CN(c1nccc(-c2cnn3ncccc23)n1)C1CC1 — remaining binding (binding; 1 µM): 100%
